# High-throughput results as filed in PubChem BioAssay.
# CHRM1 antagonist = human M1 muscarinic receptor antagonists, primary screen, CHO-K1 cells, Fluo-8 calcium fluorescence, 1536-well; Muscarinic acetylcholine receptor M1 (Homo sapiens), P11229; CHO-K1 hM1, ACh EC80 antagonist; inhibition, % at 3 µM; hit rate 1.3% among 360,000;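 active = percent inhibition above its own plate's cutoff, namely the mean of that plate's compound wells plus 3 SD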;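 also: peak over basal fluorescence ratio during 140 s after agonist addition; 0% = ACh EC80 plus DMSO and 100% = DMSO alone without agonist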
# M1 PAM = human M1 muscarinic receptor positive allosteric modulators, primary screen, CHO-K1 cells, Fluo-8 calcium fluorescence, 1536-well; Muscarinic acetylcholine receptor M1 (Homo sapiens), P11229; CHO-K1 hM1, ACh EC20; 0% = ACh EC20, 100% = maximal ACh; activation, % at 3 µM; hit rate 0.088% among 360,000; in the data active = activation above about 19%, passing the limit was not always enough
# CHRM1 agonist = human M1 muscarinic receptor agonists, primary screen, Fluo-8 calcium fluorescence, CHO-K1 cells, HTS. hit rate 0.33% among 360,000. AID 588814, 2011. CHO-K1 hM1, agonist mode; 0% DMSO, 100% acetylcholine EC100. activation, % at 3 µM;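 active = activation above the run's mean compound activation plus 3 SD, cut at about 16% in these data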;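 also: peak over basal fluorescence ratio within a 140 s kinetic read after compound addition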
# TAAR1 antagonist = human TAAR1 antagonists, primary screen, Fluo-8 calcium fluorescence, CHO RD-HGA16 cells. Trace amine-associated receptor 1 (Homo sapiens), Q96RJ0. antagonist. inhibition, % at 3 µM. hit rate 1.5% among 360,000. AID 624466, 2012;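 active = inhibition above a per-plate cutoff, the mean inhibition of test compounds on that plate plus 3 SD, cut at about 49% in these data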;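 also: 0% = DMSO plus EC80 beta-PEA response and 100% = DMSO alone without agonist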
# Target sequence (Q96RJ0 whole entry, looked up): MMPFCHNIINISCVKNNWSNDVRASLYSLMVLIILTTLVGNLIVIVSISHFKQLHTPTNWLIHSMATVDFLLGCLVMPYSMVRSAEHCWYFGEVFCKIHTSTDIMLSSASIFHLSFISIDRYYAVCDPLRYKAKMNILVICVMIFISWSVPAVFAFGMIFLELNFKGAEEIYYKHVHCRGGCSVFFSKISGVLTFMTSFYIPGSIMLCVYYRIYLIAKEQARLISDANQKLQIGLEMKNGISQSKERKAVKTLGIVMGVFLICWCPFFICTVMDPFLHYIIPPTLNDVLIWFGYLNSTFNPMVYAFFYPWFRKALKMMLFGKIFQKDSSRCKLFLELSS
#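 Assay system: RD-HGA16 CHO cells with stable hTAAR1 and Gα16 / Reagent: EC80 β-phenethylamine stimulus / Doses: 3 µM, single point / Timing: dye loading 75 min at 37 °C, then 30 min room temperature / Measured by: Fluo-8 intracellular calcium dye fluorescence, real-time kinetic reads / Controls: vehicle wells and EC80 agonist wells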
# TAAR1 agonist = human TAAR1 agonists, primary screen, Fluo-8 calcium fluorescence, CHO RD-HGA16 cells | Trace amine-associated receptor 1 (Homo sapiens), Q96RJ0 | vehicle wells 0%, saturating PEA agonist 100% | activation, % at 3 µM | hit rate 0.99% among 360,000;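 active = activation above the mean activation of all test compounds in the run plus 3 SD, cut at about 38% in these data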
#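 Benchmarks: low control DMSO, high control PEA (EC100); System: CHO RD-HGA16 cells carrying human TAAR1 plus Gα16; Detection: Fluo-8 fluorescence, 5 s baseline then 140 s kinetic read; Schedule: 17-24 h plating, Fluo-8 75 min 37 °C, 30 min RT; Read-out basis: % activation from peak over basal fluorescence ratio, DMSO-to-PEA scaled.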
# TAAR1 nonsel count = nonselective antagonists in TAAR1 counter-screen cells, counter-screen for hTAAR1 antagonist project, cell-based, fluorescence, calcium; shares compounds with TAAR1 antagonist; counterscreen cell line, antagonist mode; inhibition, % at 3 µM; hit rate 77% among 2,400; in the data active = inhibition above about 22%;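 also: CHO-Ga16 host cells stimulated with ATP at an EC80 level; 0% = agonist EC80 plus vehicle and 100% = vehicle without agonist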
# TAAR1 ant conf = human TAAR1 antagonists, retest of hits, confirmation, cell-based, fluorescence. shares compounds with TAAR1 antagonist. TAAR1-expressing cells, fluorescence antagonist read-out. inhibition, % at 3 µM. hit rate 40% among 2,400. AID 651785, 2012; in the data active = inhibition above about 49%;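 also: CHO-Ga16 host cells challenged with agonist PEA near its EC80; 0% = agonist at EC80 plus vehicle and 100% = vehicle with no agonist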
# Ga16 ag counter-1 = calcium activation in Ga16-expressing cells, counter-screen for TAAR1 antagonist project, cell-based, fluorescence. shares compounds with TAAR1 antagonist. agonist counterscreen. activation, % at 3 µM. hit rate 18% among 2,400; in the data active = activation above about 12%;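 also: 0% = vehicle wells and 100% = saturating stimulus response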
# TAAR1 ag counter = TAAR1 activation by candidate antagonists – cell-based, fluorescence, counter-screen for TAAR1 antagonist project. shares compounds with TAAR1 antagonist. hTAAR1 cell line, agonist mode. hit rate 2% among 2,400. activation, % at 3 µM; in the data active = activation above about 37%;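 also: CHO cells stably expressing TAAR1 with calcium dye readout; 0% = DMSO vehicle and 100% = full agonist response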
# TAAR1 ag confirm = human TAAR1 agonists, retest of hits, confirmation, Fluo-8 calcium fluorescence, CHO RD-HGA16 cells; shares compounds with TAAR1 agonist; hit rate 82% among 2,400; scaled: DMSO 0%, maximal phenethylamine 100%; AID 651783, 2012; activation, % at 3 µM;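 active = activation above a cutoff set at the run's mean compound activation plus 3 SD, cut at about 39% in these data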
# Ga16 ag counter-2 = nonselective calcium mobilization agonists, CHO-Ga16 cells, counter-screen for hTAAR1 agonist project, cell-based, fluorescence, CHO-Ga16 parental line; shares compounds with TAAR1 agonist; Fluo-8 calcium fluorescence; normalized to maximal ATP response, DMSO zero; activation, % at 3 µM; hit rate 50% among 2,400;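 active = activation above the run cutoff, the mean activation over all tested wells plus 3 SD, cut at about 12% in these data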;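 also: 0% = DMSO wells and 100% = maximal ATP response on the peak over basal ratio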
# TAAR1 desens = TAAR1 desensitization by agonist hits, confirmation, counter-screen for TAAR1 agonist project, cell-based, fluorescence, tachyphylaxis; hit rate 46% among 2,400; CHO RD-HGA16 hTAAR1, Fluo-8 calcium, beta-PEA response inhibition; AID 651951, 2012; inhibition, % at 3 µM; shares compounds with TAAR1 agonist;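 active = inhibition above the run cutoff, the mean inhibition of all test compounds plus 3 SD, cut at about 49% in these data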;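 also: beta-PEA stimulus applied at its EC80; loss of beta-PEA calcium signal after compound pretreatment read as receptor desensitization; 0% = DMSO with beta-PEA at EC80 and 100% = DMSO alone without agonist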
# Ga16 antag count = inhibition of ATP-evoked calcium response in CHO-Ga16 cells, counter-screen for TAAR1 agonist project, cell-based, fluorescence | shares compounds with TAAR1 agonist | CHO-Ga16 ATP-induced calcium, Fluo-8 fluorescence | inhibition, % at 3 µM | hit rate 39% among 2,400 | AID 651952, 2012;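 active = inhibition above the plate's mean compound inhibition plus 3 SD, computed per plate, cut at about 22% in these data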;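 also: 0% = EC80 ATP with DMSO and 100% = DMSO wells without ATP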
# * hit, by the source's call; x = no result given. This is a sample that favours compounds with a hit; in the whole collection about 3.4% have one here.
SMILES,CHRM1 antagonist,M1 PAM,CHRM1 agonist,TAAR1 antagonist,TAAR1 agonist,TAAR1 nonsel count,TAAR1 ant conf,Ga16 ag counter-1,TAAR1 ag counter,others
COc1ccc(-n2nc(C(=O)NCC(=O)NCC3COc4ccccc4O3)c3ccccc3c2=O)cc1OC (stereo unspecified),18,-6,-2,58*,13,27*,49*,7,5,
O=C(c1cc2ccccc2o1)N1CCCCCC1,-26,5,-6,6,11,x,x,x,x,
O=S(=O)(Nc1cccc(F)c1)c1cccc2nsnc12,-5,7,-9,-9,2,x,x,x,x,
Cc1ccc(C(C(=O)NCc2ccc(F)cc2)N(Cc2ccco2)C(=O)c2snc(C(N)=O)c2N)o1 (stereo unspecified),35*,-16,-1,63*,22,31*,62*,11,24,
COc1ccc(S(=O)(=O)N2CCCc3nc(-c4ccccc4)ccc32)cc1,x,x,x,-4,2,x,x,x,x,
COc1ccc(-c2cc(C(=O)NNC(=O)c3csc(N4CCOCC4)n3)c3ccccc3n2)cc1,22,-9,-2,61*,9,30*,45,6,5,
CC(=O)c1ccc(C(=O)N2CCCC(CO)(Cc3ccccc3C)C2)s1 (stereo unspecified),-6,7,-6,-15,3,x,x,x,x,
CC(=O)c1c(C)[nH]c(C(=O)Nc2cccc(S(=O)(=O)N(C)c3ccccc3)c2)c1C,10,-15,-4,61*,17,44*,66*,14*,13,
CCNC(=O)N1CCN(c2ccc(N3CCN(Cc4ccccc4)[C@H](C)C3)c(C)c2)[C@@H](C)C1,x,x,x,-8,0,x,x,x,x,
O=C(CC(=O)c1ccccc1)Nc1cc([N+](=O)[O-])ccc1Cl,31,-14,-2,77*,20,35*,55*,11,11,
C[C@H]1CN([C@@H](C)CO)C(=O)CCCn2nncc2CO[C@@H]1CN(C)S(=O)(=O)c1cccs1,x,x,x,2,1,x,x,x,x,
COC(=O)C1=C(C)N(Cc2ccc(Cl)cc2)C(=S)NC1c1ccccc1 (stereo unspecified),x,x,x,30,-1,x,x,x,x,
COc1ccc(C(=O)Nc2ccc(-c3cn4ccsc4n3)cc2)cc1S(=O)(=O)N1CCOCC1,8,-16,0,62*,17,25*,49*,6,4,
CC(C)Cc1ccc(C(C)C(=O)Nc2cccnc2)cc1 (stereo unspecified),32*,-15,13,63*,84*,x,x,x,x,TAAR1 ag confirm=126*;Ga16 ag counter-2=65*;TAAR1 desens=79*;Ga16 antag count=43*
Cc1cccc(C(=O)OCC(=O)Nc2c(C)nn(-c3ccccc3)c2C)c1O,9,-7,1,27,7,x,x,x,x,
CCCCCCCCN1C(=O)[C@H](CC(=O)NCc2cccc3ccccc23)C[C@@]2(C(=O)OCC)CCC=C12,x,x,x,-16,2,x,x,x,x,
CCCCC(=O)Nc1ccc(NC(=S)NC(=O)CCCCl)cc1OC,12,-6,-8,-16,-2,x,x,x,x,
COC(=O)[C@]12CCCCC=C1N(Cc1ccco1)C(=O)[C@H](CC(=O)NCCc1ccccc1OC)C2,x,x,x,9,51*,x,x,x,x,TAAR1 ag confirm=31;Ga16 ag counter-2=3;TAAR1 desens=26;Ga16 antag count=20
Cc1ccccc1NC(=O)C1CCCN(S(=O)(=O)c2cccc3cccnc23)C1 (stereo unspecified),8,-9,0,54*,13,20,39,7,7,
C[C@@H]1ON(C)[C@H]2C[C@H]3c4[nH]c5c(-c6ccc7c(c6)OCO7)cccc5c4CCN3C(=O)[C@@H]12,x,x,x,62*,9,27*,45,7,5,
COc1ccc2c(c1)OC[C@H]1[C@H]2N2C(=O)c3cc(Cl)ccc3NC(=O)[C@@]2(C)[C@H]1c1ccccc1,25,-16,-8,x,x,x,x,x,x,
COc1ccc(-c2cc(C(=O)N3CCN(c4ncccn4)CC3)c3ccccc3n2)cc1,23,-12,-1,52*,35,29*,48,10,8,
Cc1ccc(-c2c(C(=O)N/N=C/c3cccc(Cl)c3)nnn2-c2nonc2N)cc1,-3,-4,-3,35,4,x,x,x,x,
COC(=O)c1cc2c(c3c4cc(OC)ccc4n(S(=O)(=O)c4ccc(OC)cc4)c13)C(=O)N(Cc1ccccc1OC)C2,x,x,x,-21,-1,x,x,x,x,
CC(=O)c1cccc(NC(=O)c2cccc3c(-c4cccc(C(N)=O)c4)coc23)c1,20,-13,5,85*,13,42*,56*,13*,11,
O=C(N/N=C/c1ccc([N+](=O)[O-])o1)c1cc2ccccc2o1,-11,4,-1,7,0,x,x,x,x,
COc1ccc(CCNC(=O)c2cc(-c3cc(Cl)ccc3O)n[nH]2)cc1OC,4,-2,1,61*,14,39*,54*,13*,15,
